Experimental data reported in ChEMBL document CHEMBL4321796, “Proteolysis Targeting Chimeras for the Selective Degradation of Mcl-1/Bcl-2 Derived from Nonselective Target Binding Ligands” (J Med Chem, 2019).
The source made the active and inactive calls. The calls are words filed in the database; no cut-off is given here.

What was measured:
[1] = target: T1, Protein cereblon/Apoptosis regulator Bcl-2 (Homo sapiens, UniProt P10415+Q96SW2); assay: Induction of CRBN-mediated Bcl-2 degradation in human HeLa cells assessed as relative abundance at 10 uM measured at 2 hrs by Western blot analysis (reference value: 1); type: cell-based
T1 sequence (P10415 whole entry, looked up): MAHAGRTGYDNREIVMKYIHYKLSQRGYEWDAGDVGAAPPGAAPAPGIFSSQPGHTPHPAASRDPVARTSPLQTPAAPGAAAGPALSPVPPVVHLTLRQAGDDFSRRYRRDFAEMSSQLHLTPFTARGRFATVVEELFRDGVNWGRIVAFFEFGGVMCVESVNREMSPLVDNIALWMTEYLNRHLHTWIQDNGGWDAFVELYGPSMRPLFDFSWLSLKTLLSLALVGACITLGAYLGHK
T1 sequence (Q96SW2 whole entry, looked up): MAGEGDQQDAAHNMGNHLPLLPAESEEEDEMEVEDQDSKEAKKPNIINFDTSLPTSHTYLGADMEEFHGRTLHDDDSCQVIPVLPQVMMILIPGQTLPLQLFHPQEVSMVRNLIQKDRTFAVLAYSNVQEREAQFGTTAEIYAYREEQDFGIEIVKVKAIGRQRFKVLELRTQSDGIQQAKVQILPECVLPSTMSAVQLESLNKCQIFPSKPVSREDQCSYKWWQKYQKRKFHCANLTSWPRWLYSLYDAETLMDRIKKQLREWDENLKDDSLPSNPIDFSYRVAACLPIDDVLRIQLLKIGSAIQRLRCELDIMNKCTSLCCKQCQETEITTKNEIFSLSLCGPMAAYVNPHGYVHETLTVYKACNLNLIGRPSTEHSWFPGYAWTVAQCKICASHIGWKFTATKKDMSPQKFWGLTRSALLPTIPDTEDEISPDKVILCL
Method in brief: (§1)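 HeLa cells in DMEM with 10% FBS, exposed to 10 µM compound over a 0–24 h time course. Mcl-1 and Bcl-2 detected by immunoblot (NP-40 lysis, BCA-equalized SDS-PAGE, PVDF, ECL) and quantified relative to DMSO control; mean ± s.d., n=3 independent samples.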

[2] = target: T1, Protein cereblon/Apoptosis regulator Bcl-2; assay: Induction of CRBN-mediated Bcl-2 degradation in human HeLa cells assessed as relative abundance at 10 uM measured at 20 hrs by Western blot analysis (reference value: 1); type: cell-based; method in brief: as §1
[3] = target: T2, Protein cereblon/Induced myeloid leukemia cell differentiation protein Mcl-1 (Homo sapiens, UniProt Q07820+Q96SW2); assay: Induction of CRBN-mediated Mcl-1 degradation in human HeLa cells assessed as relative abundance at 10 uM measured at 4 hrs by Western blot analysis (reference value: 1); type: cell-based; method in brief: as §1
Target sequence in this assay (Q07820 whole entry, looked up): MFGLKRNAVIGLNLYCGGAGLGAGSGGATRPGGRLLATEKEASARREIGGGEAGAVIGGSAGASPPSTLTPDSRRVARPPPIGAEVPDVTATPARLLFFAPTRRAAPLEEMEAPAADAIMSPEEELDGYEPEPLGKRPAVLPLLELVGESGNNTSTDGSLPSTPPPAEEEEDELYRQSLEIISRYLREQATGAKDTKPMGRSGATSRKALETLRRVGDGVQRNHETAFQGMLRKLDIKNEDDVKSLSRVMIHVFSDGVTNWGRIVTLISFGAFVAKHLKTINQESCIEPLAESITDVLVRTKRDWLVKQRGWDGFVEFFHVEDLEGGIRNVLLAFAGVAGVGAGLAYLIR
Target sequence in this assay (Q96SW2 whole entry, looked up): as the sequence (Q96SW2 whole entry, looked up) above

NCI-H23 = assay: Cytotoxicity against human H23 cells assessed as effect on PARP cleavage at 0.3 to 10 uM incubated for 12 hrs by Western blot analysis; type: functional, cell-based
Method in brief: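 H23 cells grown in RPMI1640 with 10% FBS at 37°C, 5% CO2, treated 12 h over a concentration gradient. Mcl-1 and PARP cleavage read by immunoblot: NP-40 lysis buffer with protease inhibitors, BCA-normalized SDS-PAGE, PVDF, ECL detection; n=3 independent samples.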

[4] = target: T2, Protein cereblon/Induced myeloid leukemia cell differentiation protein Mcl-1; assay: Protac activity at CRBN/Mcl-1 in human HeLa cell lysates assessed as ternary complex formation by Western blot analysis based pull-down assay; type: subcellular; details: Lysate
Method in brief: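 HeLa lysate (25×10^6 cells, 1% Triton X-100 IP buffer), 1 mg total protein, incubated overnight with 1 µg CRBN antibody across a compound concentration gradient. Capture on protein A+G agarose, three Triton washes, boiled in loading buffer. Mcl-1, Bcl-2 and CRBN detected by immunoblotting. n=3 independent samples.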
Target sequence in this assay (Q07820 whole entry, looked up): as the sequence (Q07820 whole entry, looked up) above
Target sequence in this assay (Q96SW2 whole entry, looked up): as the sequence (Q96SW2 whole entry, looked up) above

[5] = target: T2, Protein cereblon/Induced myeloid leukemia cell differentiation protein Mcl-1; assay: Induction of CRBN-mediated Mcl-1 degradation in human HeLa cells assessed as relative abundance at 10 uM measured at 24 hrs by Western blot analysis (reference value: 1); type: cell-based; method in brief: as §1
Target sequence in this assay (Q07820 whole entry, looked up): as the sequence (Q07820 whole entry, looked up) above
Target sequence in this assay (Q96SW2 whole entry, looked up): as the sequence (Q96SW2 whole entry, looked up) above

[6] = target: T2, Protein cereblon/Induced myeloid leukemia cell differentiation protein Mcl-1; assay: Induction of CRBN-mediated Mcl-1 degradation in human HeLa cells assessed as relative abundance at 0.3 uM after 12 hrs by Western blot analysis (reference value: 1); type: cell-based
Target sequence in this assay (Q07820 whole entry, looked up): as the sequence (Q07820 whole entry, looked up) above
Target sequence in this assay (Q96SW2 whole entry, looked up): as the sequence (Q96SW2 whole entry, looked up) above

[7] = target: T1, Protein cereblon/Apoptosis regulator Bcl-2; assay: Induction of CRBN-mediated Bcl-2 degradation in human HeLa cells assessed as relative abundance at 10 uM measured at 24 hrs by Western blot analysis (reference value: 1); type: cell-based; method in brief: as §1
[8] = target: T1, Protein cereblon/Apoptosis regulator Bcl-2; assay: Induction of CRBN-mediated Bcl-2 degradation in human HeLa cells assessed as relative abundance at 1 uM after 12 hrs by Western blot analysis (reference value: 1); type: cell-based
[9] = target: T2, Protein cereblon/Induced myeloid leukemia cell differentiation protein Mcl-1; assay: Induction of CRBN-mediated Mcl-1 degradation in human HeLa cells assessed as Mcl-1 level at 10 uM after 12 hrs by Western blot analysis relative to control; type: cell-based
Target sequence in this assay (Q07820 whole entry, looked up): as the sequence (Q07820 whole entry, looked up) above
Target sequence in this assay (Q96SW2 whole entry, looked up): as the sequence (Q96SW2 whole entry, looked up) above

[10] = target: T2, Protein cereblon/Induced myeloid leukemia cell differentiation protein Mcl-1; assay: Induction of CRBN-mediated Mcl-1 degradation in human HeLa cells assessed as relative abundance at 10 uM after 12 hrs by Western blot analysis (reference value: 1); type: cell-based
Target sequence in this assay (Q07820 whole entry, looked up): as the sequence (Q07820 whole entry, looked up) above
Target sequence in this assay (Q96SW2 whole entry, looked up): as the sequence (Q96SW2 whole entry, looked up) above

[11] = target: T2, Protein cereblon/Induced myeloid leukemia cell differentiation protein Mcl-1; assay: Induction of CRBN-mediated Mcl-1 degradation in human HeLa cells assessed as Mcl-1 removal activity measured at 12 hrs by Western blot analysis; type: cell-based
Target sequence in this assay (Q07820 whole entry): as the sequence (Q07820 whole entry, looked up) above
Target sequence in this assay (Q96SW2 whole entry): as the sequence (Q96SW2 whole entry, looked up) above

[12] = target: T2, Protein cereblon/Induced myeloid leukemia cell differentiation protein Mcl-1; assay: Induction of CRBN-mediated Mcl-1 degradation in human HeLa cells assessed as relative abundance at 3 uM after 12 hrs by Western blot analysis (reference value: 1); type: cell-based
[13] = target: T2, Protein cereblon/Induced myeloid leukemia cell differentiation protein Mcl-1; assay: Induction of CRBN-mediated Mcl-1 degradation in human HeLa cells assessed as decrease in Mcl-1 level at 1 uM after 12 hrs by Western blot analysis relative to control; type: cell-based; set-up: scale not given: the % may be the effect or the level left
[14] = target: T1, Protein cereblon/Apoptosis regulator Bcl-2; assay: Induction of CRBN-mediated Bcl-2 degradation in human HeLa cells assessed as relative abundance at 10 uM measured at 8 hrs by Western blot analysis (reference value: 1); type: cell-based; method in brief: as §1
[15] = target: Apoptosis regulator Bcl-2 (Homo sapiens, UniProt P10415); assay: Inhibition of biotinylated Bim peptide (81 to 106 residues) binding to His-tagged human Bcl-2 expressed in Escherichia coli BL21 (DE3) cells preincubated for 1 hr followed by biotinylated Bim peptide addition measured after 2 hrs by ELISA
Chain of Apoptosis regulator Bcl-2 (P10415 whole entry, the tested form may be a part): as the sequence (P10415 whole entry, looked up) above
Method in brief: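 Inhibitor serially diluted (100–0.1 µM) from 10 mM DMSO stock, preincubated 1 h with 200 nM His-tagged protein in PBS (final DMSO 4%), then added 2 h to streptavidin plates holding biotin-Bim (plated at 0.09 mg/mL). Incubations at 4 °C. Detection with HRP anti-His, TMB 30 min, H2SO4 stop, A450. IC50 averaged from three independent experiments, with SD.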

[16] = target: T2, Protein cereblon/Induced myeloid leukemia cell differentiation protein Mcl-1; assay: Induction of CRBN-mediated Mcl-1 degradation in human HeLa cells assessed as relative abundance at 0.1 uM after 12 hrs by Western blot analysis (reference value: 1); type: cell-based
[17] = target: T1, Protein cereblon/Apoptosis regulator Bcl-2; assay: Induction of CRBN-mediated Bcl-2 degradation in human HeLa cells assessed as reduction in Bcl-2 level at 10 uM after 12 hrs by Western blot analysis; type: cell-based
[18] = target: T2, Protein cereblon/Induced myeloid leukemia cell differentiation protein Mcl-1; assay: Induction of CRBN-mediated Mcl-1 degradation in human HeLa cells at 10 uM pretreated with Bcl-2 inhibitor Nap-1 followed by compound addition by Western blot analysis; type: cell-based
[19] = target: T2, Protein cereblon/Induced myeloid leukemia cell differentiation protein Mcl-1; assay: Induction of CRBN-mediated Mcl-1 degradation in human HeLa cells assessed as relative abundance at 10 uM measured at 2 hrs by Western blot analysis (reference value: 1); type: cell-based; method in brief: as §1
[20] = target: T1, Protein cereblon/Apoptosis regulator Bcl-2; assay: Induction of CRBN-mediated Bcl-2 degradation in human HeLa cells assessed as relative abundance at 10 uM measured at 4 hrs by Western blot analysis (reference value: 1); type: cell-based; method in brief: as §1
[21] = target: Protein cereblon/E3 ubiquitin-protein ligase Mdm2 (Homo sapiens) (UniProt Q00987+Q96SW2); assay: Induction of CRBN-mediated MDM2 degradation in human HeLa cells at 10 uM incubated for 12 hrs by Western blot analysis; type: cell-based
Chain of Protein cereblon/E3 ubiquitin-protein ligase Mdm2 (Homo sapiens) (Q00987 whole entry, looked up): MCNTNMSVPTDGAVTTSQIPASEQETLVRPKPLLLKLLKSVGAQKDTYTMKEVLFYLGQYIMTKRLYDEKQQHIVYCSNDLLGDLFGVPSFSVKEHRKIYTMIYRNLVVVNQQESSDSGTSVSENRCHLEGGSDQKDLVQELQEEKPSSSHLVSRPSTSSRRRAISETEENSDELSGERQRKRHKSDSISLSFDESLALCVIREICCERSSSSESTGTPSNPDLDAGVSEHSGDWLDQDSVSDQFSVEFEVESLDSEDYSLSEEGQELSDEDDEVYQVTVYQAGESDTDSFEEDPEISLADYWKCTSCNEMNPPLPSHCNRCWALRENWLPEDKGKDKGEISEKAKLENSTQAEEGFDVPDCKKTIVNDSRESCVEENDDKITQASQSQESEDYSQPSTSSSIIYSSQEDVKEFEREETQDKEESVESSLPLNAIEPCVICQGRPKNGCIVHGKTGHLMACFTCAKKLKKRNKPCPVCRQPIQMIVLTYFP
Chain of Protein cereblon/E3 ubiquitin-protein ligase Mdm2 (Homo sapiens) (Q96SW2 whole entry, looked up): as the sequence (Q96SW2 whole entry, looked up) above

[22] = target: T2, Protein cereblon/Induced myeloid leukemia cell differentiation protein Mcl-1; assay: Induction of CRBN-mediated Mcl-1 degradation in human HeLa cells assessed as relative abundance at 10 uM measured at 16 hrs by Western blot analysis (reference value: 1); type: cell-based; method in brief: as §1
[23] = target: T1, Protein cereblon/Apoptosis regulator Bcl-2; assay: Induction of CRBN-mediated Bcl-2 degradation in human HeLa cells assessed as relative abundance at 0.3 uM after 12 hrs by Western blot analysis (reference value: 1); type: cell-based
[24] = target: T2, Protein cereblon/Induced myeloid leukemia cell differentiation protein Mcl-1; assay: Induction of CRBN-mediated Mcl-1 degradation in human K562 cells incubated for 12 hrs by Western blot analysis; type: cell-based
Method in brief: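 K562 cells kept in RPMI1640 with 10% FBS at 37 °C, 5% CO2. After compound treatment, cells lysed in NP-40 buffer with protease inhibitors. Equal protein run on SDS-PAGE, then immunoblotted; protein levels quantified from the blots.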

[25] = target: T1, Protein cereblon/Apoptosis regulator Bcl-2; assay: Induction of CRBN-mediated Bcl-2 degradation in human HeLa cells assessed as relative abundance at 10 uM after 12 hrs by Western blot analysis (reference value: 1); type: cell-based

O=C(CCCCC(=O)NCCN1C(=O)c2cccc3c(Sc4ccc(Br)cc4)ccc(c23)C1=O)NCCCCCCNc1cccc2c1C(=O)N(C1CCC(=O)NC1=O)C2=O (stereo unspecified)
fold change (FC) [1]: 1.1 | fold change (FC) [2]: 1 | fold change (FC) [3]: 1.1 | Activity (NCI-H23): Active | Activity [4]: Dose-dependent effect | fold change (FC) [5]: 0.9 | fold change (FC) [6]: 0.9 | fold change (FC) [7]: 0.9 | fold change (FC) [8]: 0.9 to 1 | Activity [9]: < 10% | fold change (FC) [10]: 0.1 to 0.2 | DC50 [11]: 700 nM | fold change (FC) [12]: 0.1 | Activity [13]: 70% | fold change (FC) [14]: 1 | IC50 [15]: 540 nM | fold change (FC) [16]: 1.1 | Activity [17]: inactive | Activity [18]: inactive | fold change (FC) [19]: 1.1 | fold change (FC) [20]: 1.1 | Activity [21]: inactive | fold change (FC) [22]: 0.4 | fold change (FC) [23]: 1 | Activity [24]: Active | fold change (FC) [25]: 0.8 to 1
